In brackets after ≈: the same amount, converted by molar mass.
Key:
Assay type in all cases: functional
Escherichia coli [1] = assay: Antimicrobial activity against Escherichia coli Ec2 containing pEc1-D plasmid expressing CTX-M-15 TEM-1 OXA-1gene
Procedure, shortened: (§1)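 β-Lactam MICs (μg/ml) measured against clinical Enterobacteriaceae isolates collected from private health care centers. Enzyme content of each isolate was assigned by isoelectric focusing, PCR with blaTEM/blaSHV/blaCTX-M primers and sequencing, with cloning to separate coexisting TEM or SHV genes. In combination tests, the β-lactamase inhibitor clavulanic acid was held at a fixed 2 μg/ml.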

Klebsiella aerogenes [2] = assay: Antimicrobial activity against Enterobacter aerogenes Ea2 expressing TEM-3 gene
Procedure, shortened: (§2)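 Clinical isolates from private health care centers. β-Lactamase content was assigned by isoelectric focusing, PCR with blaTEM-, blaSHV- and blaCTX-M-specific primers, and sequencing. MICs (μg/ml) were reported for amoxicillin, cefoxitin, cefotaxime, ceftazidime, imipenem and ertapenem. Amoxicillin, cefotaxime and ceftazidime were also tested with clavulanic acid held at a fixed 2 μg/ml.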

Klebsiella pneumoniae [3] = assay: Antimicrobial activity against Klebsiella pneumoniae Kp1 expressing SHV-4 gene; procedure, shortened: as §1
Klebsiella oxytoca = assay: Antimicrobial activity against Klebsiella oxytoca expressing TEM-11 gene; procedure, shortened: as §2
Escherichia coli [4] = assay: Antimicrobial activity against Escherichia coli Ec8 expressing TEM-21 AmpC gene; procedure, shortened: as §2
Morganella morganii = assay: Antimicrobial activity against Morganella morganii expressing TEM-24b AmpC gene; procedure, shortened: as §1
Klebsiella aerogenes [5] = assay: Antimicrobial activity against Enterobacter aerogenes Ea1 expressing TEM-24b gene; procedure, shortened: as §2
Klebsiella pneumoniae [6] = assay: Antimicrobial activity against Klebsiella pneumoniae Kp2 expressing TEM-15 gene; procedure, shortened: as §1
Klebsiella pneumoniae [7] = assay: Antimicrobial activity against Klebsiella pneumoniae Kp3 expressing SHV-2a TEM-1 gene; procedure, shortened: as §1
Enterobacter cloacae = assay: Antimicrobial activity against Enterobacter cloacae Ecl1 expressing TEM-24b AmpC TEM-1 gene; procedure, shortened: as §1
Klebsiella aerogenes [8] = assay: Antimicrobial activity against Enterobacter aerogenes Ea1 expressing TEM-24b AmpC +/- TEM-1 or TEM-2 gene; procedure, shortened: as §1
Escherichia coli [9] = assay: Antimicrobial activity against Escherichia coli Ec5 expressing CTX-M-2 TEM-1 gene; procedure, shortened: as §1
Proteus mirabilis [10] = assay: Antimicrobial activity against Proteus mirabilis Pm1-Pm3 expressing TEM-24b gene; procedure, shortened: as §2
Escherichia coli [11] = assay: Antimicrobial activity against Escherichia coli Ec7 expressing SHV-12 IRT-6 gene; procedure, shortened: as §2
Klebsiella pneumoniae [12] = assay: Antimicrobial activity against Klebsiella pneumoniae Kp5 expressing plasmid-mediated cephalosporinase ACC-1 and TEM-1; procedure, shortened: as §1
Escherichia coli [13] = assay: Antimicrobial activity against Escherichia coli Ec2 containing pEc1-B plasmid expressing CTX-M-15 TEM-1 OXA-1 gene; procedure, shortened: as §2
Escherichia coli [14] = assay: Antimicrobial activity against Escherichia coli Ec9 expressing TEM-24b TEM-26 gene; procedure, shortened: as §1
Klebsiella aerogenes [15] = assay: Antimicrobial activity against Enterobacter aerogenes Ea2 expressing TEM-3 AmpC gene; procedure, shortened: as §2
Escherichia coli [16] = assay: Antimicrobial activity against Escherichia coli Ec3 expressing CTX-M-15 TEM-1 OXA-1 gene; procedure, shortened: as §1
Proteus mirabilis [17] = assay: Antimicrobial activity against Proteus mirabilis Pm4 expressing TEM-21 gene; procedure, shortened: as §2
Klebsiella pneumoniae [18] = assay: Antimicrobial activity against Klebsiella pneumoniae Kp4 expressing SHV-12 SHV-1 and plasmid-mediated cephalosporinase CMY-4; procedure, shortened: as §1
Escherichia coli [19] = assay: Antimicrobial activity against Escherichia coli Ec2-a containing pEc1-C plasmid expressing CTX-M-15 OXA-1 gene; procedure, shortened: as §2
Escherichia coli [20] = assay: Antimicrobial activity against Escherichia coli Ec4 expressing CTX-M-1 AmpC gene; procedure, shortened: as §1
Klebsiella pneumoniae [21] = assay: Antimicrobial activity against Klebsiella pneumoniae Kp2 expressing TEM-15 TEM-17 TEM-1 gene; procedure, shortened: as §1
Escherichia coli [22] = assay: Antimicrobial activity against Escherichia coli Ec6 expressing CTX-M-14 gene; procedure, shortened: as §1
Escherichia coli [23] = assay: Antimicrobial activity against Escherichia coli Ec1 containing pEc1-A plasmid expressing CTX-M-15 TEM-1 OXA-1 gene; procedure, shortened: as §1
Escherichia coli [24] = assay: Antimicrobial activity against Escherichia coli Ec10 expressing TEM-24b gene; procedure, shortened: as §1

Row | SMILES | MIC (Escherichia coli [1]) [µg/mL] | MIC (Klebsiella aerogenes [2]) [µg/mL] | MIC (Klebsiella pneumoniae [3]) [µg/mL] | MIC (Klebsiella oxytoca) [µg/mL] | MIC (Escherichia coli [4]) [µg/mL] | MIC (Morganella morganii) [µg/mL] | MIC (Klebsiella aerogenes [5]) [µg/mL] | MIC (Klebsiella pneumoniae [6]) [µg/mL] | MIC (Klebsiella pneumoniae [7]) [µg/mL] | MIC (Enterobacter cloacae) [µg/mL] | MIC (Klebsiella aerogenes [8]) [µg/mL] | MIC (Escherichia coli [9]) [µg/mL] | MIC (Proteus mirabilis [10]) [µg/mL] | MIC (Escherichia coli [11]) [µg/mL] | MIC (Klebsiella pneumoniae [12]) [µg/mL] | MIC (Escherichia coli [13]) [µg/mL] | MIC (Escherichia coli [14]) [µg/mL] | MIC (Klebsiella aerogenes [15]) [µg/mL] | MIC (Escherichia coli [16]) [µg/mL] | MIC (Proteus mirabilis [17]) [µg/mL] | also measured
1 | C[C@@H](O)[C@H]1C(=O)N2C(C(=O)O)=C(SCCNC=N)C[C@H]12 [IMIPENEM ANHYDROUS] | 0.5 (≈ 1.67 µM) | 0.5 (≈ 1.67 µM) | 0.5 (≈ 1.67 µM) | 0.5 (≈ 1.67 µM) | 0.5 (≈ 1.67 µM) | 4 (≈ 13.4 µM) | 0.5 (≈ 1.67 µM) | 0.5 (≈ 1.67 µM) | 1 (≈ 3.34 µM) | 1 (≈ 3.34 µM) | 0.5 (≈ 1.67 µM) | 0.5 (≈ 1.67 µM) | 1 (≈ 3.34 µM) | 0.5 (≈ 1.67 µM) | 0.5 (≈ 1.67 µM) | 0.5 (≈ 1.67 µM) | 0.5 (≈ 1.67 µM) | 1 (≈ 3.34 µM) | 0.5 (≈ 1.67 µM) | 1 (≈ 3.34 µM) | MIC (Klebsiella pneumoniae [18]): 1 µg/mL (≈ 3.34 µM); MIC (Escherichia coli [19]): 0.5 µg/mL (≈ 1.67 µM); MIC (Escherichia coli [20]): 1 µg/mL (≈ 3.34 µM); MIC (Klebsiella pneumoniae [21]): 0.5 µg/mL (≈ 1.67 µM); MIC (Escherichia coli [22]): 0.5 µg/mL (≈ 1.67 µM)
2 | CO/N=C(\C(=O)N[C@@H]1C(=O)N2C(C(=O)O)=C(COC(C)=O)CS[C@H]12)c1csc(N)n1 [CEFOTAXIME] | 2 (≈ 4.39 µM) | 0.2 (≈ 0.439 µM) | 8 (≈ 17.6 µM) | 1 (≈ 2.2 µM) | 32 (≈ 70.3 µM) | 16 (≈ 35.1 µM) | 1 (≈ 2.2 µM) | 8 (≈ 17.6 µM) | 2 (≈ 4.39 µM) | 64 (≈ 141 µM) | 1 (≈ 2.2 µM) | 32 (≈ 70.3 µM) | 0.5 (≈ 1.1 µM) | 16 (≈ 35.1 µM) | 8 (≈ 17.6 µM) | 64 (≈ 141 µM) | 1 (≈ 2.2 µM) | 4 (≈ 8.78 µM) | 512 (≈ 1120 µM) | 2 (≈ 4.39 µM) | MIC (Escherichia coli [23]): 256 µg/mL (≈ 562 µM); MIC (Escherichia coli [24]): 2 µg/mL (≈ 4.39 µM); MIC (Klebsiella pneumoniae [18]): 16 µg/mL (≈ 35.1 µM); MIC (Escherichia coli [19]): 256 µg/mL (≈ 562 µM); MIC (Escherichia coli [20]): 64 µg/mL (≈ 141 µM); MIC (Klebsiella pneumoniae [21]): 64 µg/mL (≈ 141 µM); MIC (Escherichia coli [22]): 32 µg/mL (≈ 70.3 µM)
3 | C[C@@H](O)[C@H]1C(=O)N2C(C(=O)O)=C(S[C@@H]3CN[C@H](C(=O)Nc4cccc(C(=O)O)c4)C3)[C@H](C)[C@H]12 [ERTAPENEM] | 0.05 (≈ 0.105 µM) | 0.02 (≈ 0.0421 µM) | 0.02 (≈ 0.0421 µM) | 0.1 (≈ 0.21 µM) | 0.1 (≈ 0.21 µM) | 0.02 (≈ 0.0421 µM) | 0.02 (≈ 0.0421 µM) | 0.02 (≈ 0.0421 µM) | 0.02 (≈ 0.0421 µM) | 0.5 (≈ 1.05 µM) | 0.05 (≈ 0.105 µM) | 0.05 (≈ 0.105 µM) | 0.01 (≈ 0.021 µM) | 0.2 (≈ 0.421 µM) | 0.05 (≈ 0.105 µM) | 0.1 (≈ 0.21 µM) | ≤ 0.01 | 0.2 (≈ 0.421 µM) | 0.1 (≈ 0.21 µM) | 0.01 (≈ 0.021 µM) | MIC (Escherichia coli [23]): 0.05 µg/mL (≈ 0.105 µM); MIC (Escherichia coli [24]): 0.02 µg/mL (≈ 0.0421 µM); MIC (Klebsiella pneumoniae [18]): 0.01 µg/mL (≈ 0.021 µM); MIC (Escherichia coli [19]): 0.2 µg/mL (≈ 0.421 µM); MIC (Escherichia coli [20]): 0.05 µg/mL (≈ 0.105 µM); MIC (Klebsiella pneumoniae [21]): 0.1 µg/mL (≈ 0.21 µM); MIC (Escherichia coli [22]): 0.02 µg/mL (≈ 0.0421 µM)
4 | CC(C)(O/N=C(\C(=O)N[C@@H]1C(=O)N2C(C(=O)[O-])=C(C[n+]3ccccc3)CS[C@H]12)c1csc(N)n1)C(=O)O [CEFTAZIDIME] | 1 (≈ 1.83 µM) | 16 (≈ 29.3 µM) | 128 (≈ 234 µM) | 128 (≈ 234 µM) | 64 (≈ 117 µM) | 128 (≈ 234 µM) | 128 (≈ 234 µM) | 32 (≈ 58.5 µM) | 256 (≈ 468 µM) | 512 (≈ 937 µM) | 256 (≈ 468 µM) | 1 (≈ 1.83 µM) | 8 (≈ 14.6 µM) | 128 (≈ 234 µM) | 64 (≈ 117 µM) | 16 (≈ 29.3 µM) | 128 (≈ 234 µM) | 16 (≈ 29.3 µM) | 256 (≈ 468 µM) | 1 (≈ 1.83 µM) | MIC (Escherichia coli [23]): 64 µg/mL (≈ 117 µM); MIC (Escherichia coli [24]): 256 µg/mL (≈ 468 µM); MIC (Klebsiella pneumoniae [18]): 4 µg/mL (≈ 7.32 µM); MIC (Escherichia coli [19]): 256 µg/mL (≈ 468 µM); MIC (Escherichia coli [20]): 8 µg/mL (≈ 14.6 µM); MIC (Klebsiella pneumoniae [21]): 512 µg/mL (≈ 937 µM); MIC (Escherichia coli [22]): 4 µg/mL (≈ 7.32 µM)
5 | CO[C@@]1(NC(=O)Cc2cccs2)C(=O)N2C(C(=O)O)=C(COC(N)=O)CS[C@@H]21 [CEFOXITIN] | 32 (≈ 74.9 µM) | 32 (≈ 74.9 µM) | 16 (≈ 37.4 µM) | 8 (≈ 18.7 µM) | 128 (≈ 299 µM) | 128 (≈ 299 µM) | 8 (≈ 18.7 µM) | 4 (≈ 9.36 µM) | 4 (≈ 9.36 µM) | 512 (≈ 1200 µM) | 512 (≈ 1200 µM) | 4 (≈ 9.36 µM) | 2 (≈ 4.68 µM) | 64 (≈ 150 µM) | 8 (≈ 18.7 µM) | 8 (≈ 18.7 µM) | 4 (≈ 9.36 µM) | 128 (≈ 299 µM) | 32 (≈ 74.9 µM) | 4 (≈ 9.36 µM) | MIC (Escherichia coli [23]): 4 µg/mL (≈ 9.36 µM); MIC (Escherichia coli [24]): 8 µg/mL (≈ 18.7 µM); MIC (Klebsiella pneumoniae [18]): 32 µg/mL (≈ 74.9 µM); MIC (Escherichia coli [19]): 8 µg/mL (≈ 18.7 µM); MIC (Escherichia coli [20]): 64 µg/mL (≈ 150 µM); MIC (Klebsiella pneumoniae [21]): 64 µg/mL (≈ 150 µM); MIC (Escherichia coli [22]): 4 µg/mL (≈ 9.36 µM)

Reference: ChEMBL document CHEMBL1143428, “Extended-spectrum-beta-lactamase-producing Enterobacteriaceae strains in various types of private health care centers” (2007)
